Measurements published in paper PMC4938124 (Biochemistry, 2015).
One block for each compound: values may come before it.

What was measured:
hIYD·flox = molecular target: T1, hIYD·flox (Homo sapiens, UniProt Q6PHW0); assay: Stopped-flow kinetics of halotyrosine binding to hIYD·flox; conditions: relative to Cl-, Br- and I-Tyr
T1 sequence (Q6PHW0 32-289): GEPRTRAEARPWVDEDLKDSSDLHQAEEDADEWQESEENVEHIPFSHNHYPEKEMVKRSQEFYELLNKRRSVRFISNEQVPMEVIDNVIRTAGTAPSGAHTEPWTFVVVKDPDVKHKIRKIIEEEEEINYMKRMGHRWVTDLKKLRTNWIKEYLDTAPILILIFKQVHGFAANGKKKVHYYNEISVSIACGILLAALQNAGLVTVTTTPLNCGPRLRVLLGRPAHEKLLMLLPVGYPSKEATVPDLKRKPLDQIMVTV
In short: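 hIYD (residues 1–31 removed, SUMO fusion, SUMO cleaved) in 500 mM NaCl, 10% glycerol, 1 mM DTT, 50 mM sodium phosphate pH 7.4, 25 °C. Stopped-flow mixing of equal volumes under air: hIYD·flox 2 μM final with halotyrosine 5–50 μM final. Flavin fluorescence quench (λex 450 nm, λem >530 nm) followed 1 ms–1 s, fit single-exponential. kon from least-squares fit of kobs versus ligand concentration.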

IYD = conditions: cited from earlier work
hIYD·flhq [1] = molecular target: T2, hIYD·flhq (Homo sapiens, UniProt Q6PHW0); assay: Stopped-flow single-turnover oxidation of hIYD·flhq by halotyrosines; type: biochemical; conditions: set by detection threshold of the stopped-flow instrument
T2 sequence (Q6PHW0 32-289): T1 sequence (Q6PHW0 32-289)
In short: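 Anaerobic stopped-flow at 25 °C, pH 7.4 phosphate/NaCl/glycerol/DTT buffer. Dithionite-reduced hIYD·flhq was mixed 1:1 with argon-sparged halotyrosine. At 8 μM enzyme, I-Tyr was 20–200 μM and A446 was followed from 10 ms to beyond 7 s with single-exponential fits. At 5 μM enzyme, substrate was 200 μM, with diode-array spectra from 4 ms plus A360 traces fit single- or double-exponential. Spectra were globally analysed.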

hIYD = conditions: estimate, limited by solubility; cited from earlier work
hIYD·flhq [2] = molecular target: T2, hIYD·flhq; assay: Stopped-flow oxidation of hIYD·flhq by oxygen; type: biochemical; conditions: A446, 25 °C, pH 7.4, oxygen 60–610 μM
In short: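 hIYD·flhq, made by stoichiometric dithionite titration under anaerobic conditions, 5 μM final, in 500 mM NaCl, 10% glycerol, 1 mM DTT, 50 mM sodium phosphate pH 7.4, 25 °C. Stopped-flow mix with equal volume of same buffer equilibrated with air or 10/50/100% O2 (oxygen solutions 60–610 μM). A446 traces single-exponential; diode-array spectra 4 ms–7 s. kox from linear fit of kobs versus [O2]; three independent measurements averaged.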

SMILES: N[C@@H](Cc1ccc(O)c(F)c1)C(=O)O [F-Tyr]
binding rate (kon) slower than the other halotyrosines (hIYD·flox): approximately 5 fold
binding rate (kon) slower than the other halotyrosines (hIYD·flox; listed as fluorotyrosine): 5 fold
dehalogenation by IYD (IYD): inert
oxidation of flhq slower than that with I-Tyr (hIYD·flhq [1]): at least 160 fold

SMILES: N[C@@H](Cc1ccc(O)cc1)C(=O)O [Tyr, tyrosine]
Kd (hIYD): > 1 mM

kox, second-order rate constant for reaction between hIYD·flhq and oxygen (hIYD·flhq [2]): (9.3 ± 0.3) × 10^3 M^–1 s^–1
SMILES: O=O [oxygen]
